Experimental data reported in ChEMBL document CHEMBL1142616, “New diketopiperazine alkaloids from Penicillium fellutanum” (J Nat Prod, 2000).
Active and inactive are the calls of the source.

Columns and labels:
Format in all cases: functional, cell-based
L929 = assay: Cytotoxicity against mouse L929 cells after 72 hrs
Method in brief: (§1)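 Cells were exposed for 72 h of cultivation; L-929 mouse fibroblasts and HeLa human cells grown adherent, K-562 human leukemia cells grown nonadherent. Result given as IC50 in µg/mL.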

K562 = assay: Cytotoxicity against human K562 cells after 72 hrs; method in brief: as §1
HeLa = assay: Cytotoxicity against human HeLa cells after 72 hrs; method in brief: as §1

Measured: Activity

O=C1N[C@@H](Cc2c[nH]c3ccccc23)C(=O)N[C@H]1Cc1c[nH]c2ccccc12
inactive: all assays above

C=CC(C)(C)c1[nH]c2ccccc2c1C[C@@H]1NC(=O)[C@H](Cc2c[nH]c3ccccc23)NC1=O
inactive: all assays above

C=CC(C)(C)c1[nH]c2ccccc2c1C[C@@H]1NC(=O)[C@H](Cc2c(C(C)(C)C=C)[nH]c3ccccc23)NC1=O
inactive: all assays above
